AHR act – AHR activators, primary screen, cell-based, luminescence, luciferase reporter, human; Aryl hydrocarbon receptor (Homo sapiens), P35869; AHR-responsive luciferase reporter cells; activation, % at 5 µM; 320,000 tested, 2.5% active; AID 2796, 2010; in the data active = activation above about 47%
Arr AP2 block – inhibitors of beta-arrestin/AP2 binding, primary screen, biochemical, GPCR trafficking, flow cytometry | beta-arrestin 1 C-terminal peptide binding to AP2 beta2-adaptin appendage (human) | FITC-arrestin peptide / GST-AP2 beads; AP2 beta2 appendage carries R879A mutation | inhibition, % at 10 µM | 340,000 tested, 0.31% active;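 active = inhibition above a set limit, near 3 SD of compounds lacking own fluorescence, cut at about 54% in these data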
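Test system: GST-tagged AP2 beta2-adaptin appendage (R879A) on 4 µm glutathione beads; also added: fluorescein-tagged arrestin peptide at 50 nM final; timing: 12 min plus 1 h, RT; signal: flow cytometry, FL1 (488/535 nm); read-out: percent drop in bead-associated FITC signal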
A3G deaminase – APOBEC3G DNA deaminase inhibitors, primary screen, biochemical, fluorescence, single-stranded DNA substrate, uHTS | DNA dC->dU-editing enzyme APOBEC-3G (Homo sapiens), Q9HC16 | recombinant A3G, ssDNA deamination FAM/TAMRA fluorescence | inhibition, % at 20 µM | 330,000 tested, 0.28% active | AID 493012, 2011;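 active = inhibition of at least 40% at 20 µM, with no more than 30% in the related APOBEC3A deaminase screen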
UCH37 inh – inhibitors of human UCH37 deubiquitinase, primary screen, biochemical, Ub-AMC cleavage, fluorescence; Ubiquitin carboxyl-terminal hydrolase isozyme L5 (Homo sapiens), Q9Y5K5; purified proteasome/UCH37; inhibition, % (no concentration beside the values); 330,000 tested, 0.33% active; AID 588478, 2011;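 active = mean inhibition over replicate wells above about 20%, limit read from the data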
Target sequence (Q9Y5K5 whole entry, looked up): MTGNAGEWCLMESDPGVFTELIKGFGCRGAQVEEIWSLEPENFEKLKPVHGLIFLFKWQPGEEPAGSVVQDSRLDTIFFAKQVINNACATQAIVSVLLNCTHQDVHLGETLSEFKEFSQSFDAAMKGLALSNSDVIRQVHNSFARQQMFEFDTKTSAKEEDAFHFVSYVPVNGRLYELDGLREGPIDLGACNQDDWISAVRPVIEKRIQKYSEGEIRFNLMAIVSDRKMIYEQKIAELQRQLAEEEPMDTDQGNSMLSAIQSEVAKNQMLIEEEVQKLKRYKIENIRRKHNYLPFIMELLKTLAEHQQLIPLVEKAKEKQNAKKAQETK
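Schedule: 30 min plus 25 min, room temperature / Material: human UCH37 within purified proteasomes / Technique: AMC fluorescence intensity at 355/460 nm / Buffer or medium: pH 7.4 Tris-HCl (50 mM) with ovalbumin, ATP-MgCl2, DTT / Controls: wells without proteasome as full block, compound-free enzyme plus substrate as uninhibited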
PolyA inhibitor – polyadenylation inhibitors in yeast reporter cells, primary screen, luminescence, S. cerevisiae; activity score, % at 12 µM; AID 1875, 2009; S. cerevisiae SKY197-pL101 polyadenylation reporter, beta-gal luminescence; efflux-impaired pdr1/pdr3 knockout yeast; score 100 = 6 SD above DMSO; 300,000 tested, 0.02% active;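 active = lowest replicate activity score at least 50, where 100 means six control SD above control mean; inconclusive = lowest score under 50 but half or more replicates reach 50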;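 also: yeast exposed to compound for 9 h at 30 °C; higher score means more reporter readthrough which indicates perturbed polyadenylation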
A3A deaminase – APOBEC3A ssDNA deaminase inhibitors, primary screen, selectivity assay for APOBEC3G inhibitor project, biochemical, FAM/TAMRA oligo cleavage fluorescence | DNA dC->dU-editing enzyme APOBEC-3A (Homo sapiens), P31941 | recombinant A3A, FAM/TAMRA ssDNA deamination fluorescence | inhibition, % at 20 µM | 330,000 tested, 0.41% active;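 active = at least 40% inhibition at 20 µM here, with at most 30% in a related deaminase screen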
AHR act confirm – AHR activators, confirmation, cell-based, luminescence, luciferase reporter, human; shares compounds with AHR act; human cells, AHR-responsive luciferase reporter; activation, % at 9 µM; 2,300 tested, 87% active; in the data active = activation above about 49%;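 also: HepG2 hepatoma cells carrying a DRE-driven firefly luciferase reporter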
PXR act counter – human PXR activators, counter-screen for AHR activator project, cell-based, luciferase luminescence | shares compounds with AHR act | cell-based PXR reporter | activation, % at 11.6 µM | 2,300 tested, 88% active | AID 434939, 2010; in the data active = activation above about 11%;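 also: human hepatoma DPX-2 cells expressing full-length human PXR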
Target sequence (O75469 whole entry, looked up): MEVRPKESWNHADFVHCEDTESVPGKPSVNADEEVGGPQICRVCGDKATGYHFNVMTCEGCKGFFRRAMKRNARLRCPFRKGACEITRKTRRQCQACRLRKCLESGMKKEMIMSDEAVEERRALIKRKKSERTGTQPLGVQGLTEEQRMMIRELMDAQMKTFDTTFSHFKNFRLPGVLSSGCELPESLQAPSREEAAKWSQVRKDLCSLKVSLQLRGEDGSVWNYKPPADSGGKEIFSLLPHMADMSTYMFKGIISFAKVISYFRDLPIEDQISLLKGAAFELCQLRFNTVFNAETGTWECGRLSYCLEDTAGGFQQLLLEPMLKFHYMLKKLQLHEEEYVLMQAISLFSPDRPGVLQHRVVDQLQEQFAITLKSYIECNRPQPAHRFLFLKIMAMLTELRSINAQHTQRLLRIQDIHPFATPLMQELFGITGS
Each line names hits and unclear results; the compound was inactive in the other large screens (follow-up assays come after a bar, where shown). The list is not random: actives were taken first. Their share in the collection is about 3.4%.

COc1ccc(C2=NOC(C(=O)O)C2)cc1 (stereo not drawn)	none
Cc1c(C(=O)N/N=C/c2ccc(-c3ccccc3[N+](=O)[O-])o2)sc(N)c1C#N	AHR act 133 (no result: A3G deaminase, UCH37 inh, A3A deaminase) | AHR act confirm 163 | PXR act counter 50
c1csc(C2Nc3ccccc3-c3nc4ccccc4n32)c1 (stereo not drawn)	AHR act 133 | AHR act confirm inactive | PXR act counter 112
COc1cc(NC(=O)C/C(C)=N/NC(=O)c2ccccn2)c(OC)cc1Cl	AHR act 113.5 (no result: UCH37 inh) | AHR act confirm 70.2 | PXR act counter 13.6
O=C(CCN1CCc2ccccc2C1)Nc1ccc2c(c1)OCO2	AHR act 84 | AHR act confirm inactive | PXR act counter 51
Cn1c(/C=C/c2cccc([N+](=O)[O-])c2)nc2ccccc2c1=O	AHR act 92.9 | AHR act confirm inactive | PXR act counter 11.7
C=CCOn1c(C)c(C(C)=O)c2c3nonc3ccc21	AHR act 81 | AHR act confirm 71 | PXR act counter 48
Cn1c(=O)c2nc(-c3ccccc3)oc2c2ccccc21	AHR act 104.5 | AHR act confirm 120.1 | PXR act counter 21.7
N#CCC1c2ccccc2CCN1C(=O)Nc1cccc(C(F)(F)F)c1 (stereo not drawn)	none
COc1ccc(C=NNC(=O)c2c(Br)cnn2C)c2ccccc12	none (no result: AHR act, Arr AP2 block, A3G deaminase, PolyA inhibitor, A3A deaminase)
O=C1CCCC/C1=N\Nc1ccc(C2CCCCC2)cc1	none (no result: Arr AP2 block, UCH37 inh)
O=c1[nH]c(CSc2ccccn2)nc2c1cnn2-c1ccccc1	AHR act 97.3 | AHR act confirm 71.2 | PXR act counter 33.5
C/C(=N/NC(=O)CNc1ccc(C)cc1)c1ccc(Br)s1	AHR act 83 (no result: UCH37 inh) | AHR act confirm 61 | PXR act counter 15
COC(=O)c1ccccc1NC(=O)NCc1ccc2c(c1)OCO2	none
Cn1c(SCC(=O)N2CCOCC2)nnc1-c1ccncc1	none
CCOc1ccccc1NC(=O)NCc1ccc2c(c1)OCO2	AHR act 97 | AHR act confirm 74 | PXR act counter 40
Fc1ccccc1-c1ccc(/C=N/Nc2nc3ccccc3[nH]2)o1	AHR act 84.2 (no result: UCH37 inh, PolyA inhibitor) | AHR act confirm 77.8 | PXR act counter 10.7
CC(C)NC(=O)COc1ccc(S(=O)(=O)N2CCOCC2)cc1	none
Cc1ccc2sc(NNC(=O)C3COc4ccccc4O3)nc2c1C (stereo not drawn)	AHR act 137 (no result: PolyA inhibitor) | AHR act confirm 65 | PXR act counter 48
Cc1cc(C)nc(Nc2ncc(O)n2-c2ccccc2)n1	AHR act 90.0 | AHR act confirm 61.1
CC(=NNC(=O)C1COc2ccccc2O1)c1ccc(N2CCOCC2)cc1 (stereo not drawn)	none (no result: AHR act, Arr AP2 block, A3G deaminase, PolyA inhibitor, A3A deaminase)
Cc1cccc(NC(=O)c2cnc3n(c2=O)CCS3)c1	none
COCCCn1c(=C(C#N)C(N)=O)sc(=Cc2ccc(OC(F)F)c(OC)c2)c1=O	none (no result: AHR act, Arr AP2 block, A3G deaminase, PolyA inhibitor, A3A deaminase)
COc1cc(NC(=S)Nc2ncccc2C)cc(OC)c1OC	AHR act 105.8 | AHR act confirm 92.5 | PXR act counter 67.2
CCCOc1ccc(C=NNc2cccc([N+](=O)[O-])c2)c(O)c1	none (no result: AHR act, Arr AP2 block, A3G deaminase, PolyA inhibitor, A3A deaminase)
Cc1ccc(NC(=O)/C(C#N)=C/c2ccsc2)c(C)c1	none
COc1ccc(NC(=O)C2CCCN2S(=O)(=O)c2cccc3cccnc23)c(OC)c1 (stereo not drawn)	none
O=C(CNC(=O)c1cccs1)NN=Cc1ccc(Cl)cc1	none (no result: AHR act, Arr AP2 block, A3G deaminase, PolyA inhibitor, A3A deaminase)
CN1CCN(N=Cc2nc(-c3ccccc3)n3ccccc23)CC1	none (no result: AHR act, Arr AP2 block, A3G deaminase, PolyA inhibitor, A3A deaminase)
CCCCNC(=O)COc1ccccc1C(=O)c1cc(C#N)c(=O)n(CCOC)c1	none
Nc1nc(SCC(=O)N2N=C3/C(=C/c4ccco4)CCCC3C2c2ccco2)n[nH]1 (stereo not drawn)	none
CC(C)C[C@H](NC(=O)OC(C)(C)C)C(=O)NN=Cc1ccc2nccnc2c1	none (no result: AHR act, Arr AP2 block, A3G deaminase, PolyA inhibitor, A3A deaminase)
COc1ccc(-c2oc3ccc(N4CCOCC4)cc3c2C#Cc2ccc(N)cc2)cc1	AHR act 95 | AHR act confirm 52
COc1cccc(/C=N/Nc2nc(-c3cccnc3)nc3ccccc23)c1	AHR act 93.0 (no result: UCH37 inh) | AHR act confirm 53.8 | PXR act counter 18.1
COc1cccc(NC(=O)Nc2ccc3c(c2)OCO3)c1	AHR act 110 | AHR act confirm 65 | PXR act counter 38
O=C1c2ccccc2C(=O)N1CCOc1ccccc1	AHR act 96.5 | AHR act confirm 167.2 | PXR act counter 21.3
COc1cc(NC(=O)c2cc(C3CC3)on2)c(OC)cc1Cl	AHR act 94.7 | AHR act confirm 109.8 | PXR act counter 14.1
CCOC(=O)NN=Cc1ccc(Oc2ccccc2)cc1	none (no result: AHR act, Arr AP2 block, A3G deaminase, PolyA inhibitor, A3A deaminase)
CC(=O)c1ccc(NC(=O)c2ccc3snnc3c2)cc1	none
Cc1ccc(N2CCN(N=CC3=C(N4CCOCC4)/C(=C\c4ccccc4)CC3)CC2)cc1	none (no result: AHR act, Arr AP2 block, A3G deaminase, PolyA inhibitor, A3A deaminase)
N#Cc1c(-c2cccs2)cc(-c2ccccn2)nc1N	AHR act 79.9 | AHR act confirm 98.4 | PXR act counter 23.1
Cc1ccccc1-c1nsc(SCC(=O)NCc2ccc3c(c2)OCO3)n1	AHR act 86 | AHR act confirm inactive | PXR act counter 30
CCOc1ccc2oc(C(=O)Nc3nccs3)c(C)c2c1	AHR act 107.2 (no result: PolyA inhibitor) | AHR act confirm 162.0 | PXR act counter 22.7
CCOC(=O)c1sc(NN=Cc2cccc(C)c2)nc1C	none (no result: AHR act, Arr AP2 block, A3G deaminase, PolyA inhibitor, A3A deaminase)
Cc1ccc(C=NN2CCN(Cc3cccc4ccccc34)CC2)s1	none (no result: AHR act, Arr AP2 block, A3G deaminase, PolyA inhibitor, A3A deaminase)
Cc1nn(-c2ccccn2)c2c1-c1nc(N3CCOCC3)ncc1CC2	none
O=c1cc(CSc2nnc3ccccn23)c2c(ccc3ccccc32)o1	AHR act 84.1 | AHR act confirm 64.8 | PXR act counter 28.9
Cc1c(CN2CCC(n3nccc3NC(=O)C3CC3)CC2)[nH]c2ccccc12	AHR act 85, PolyA inhibitor inconclusive | AHR act confirm 82 | PXR act counter 43
CN(C)S(=O)(=O)N(CC(=O)N1CCN(Cc2ccccc2)CC1)c1ccccc1	none
